High-throughput results deposited in PubChem BioAssay by Johns Hopkins Ion Channel Center.
This is a sample that favours compounds with a hit; in the whole collection about 3.7% have one here.
KCNQ1 pot – human KCNQ1 channel potentiation or activation; B-score at 10 µM; P51787; actives 0.35% (n = 310,000); CHO-K1 KCNQ1, thallium flux FluxOR fluorescence; stronger effect = higher value;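 active = fluorescence ratio B-score, a plate-corrected score, at least three library SD, with initial intensity B-score within 5 SD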
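assay system = CHO-K1 cells stably expressing KCNQ1 | medium = assay buffer, equal DMSO in all wells | timing = 37 °C overnight plating, 90-min dark dye load, 20-min compound pretreatment | measured by = kinetic FluxOR thallium fluorescence, 10-s 1-Hz baseline, 110-s post-stimulus read | measure = fluorescence change relative to baseline, converted to B score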
KCNK3 inh – human KCNK3 channel inhibition, primary screen | O14649 | B-score at 10 µM | actives 0.84% (n = 340,000) | CHO-KCNK3 thallium flux, FluxOR fluorescence; stronger effect = lower value | AID 602410;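 active = B-score under library mean minus 4 SD, starting fluorescence ratio at most library mean plus 5 SD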;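 also: more negative B-score means stronger inhibition of thallium flux through KCNK3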
KCNK9 inh – human KCNK9 channel inhibition. AID 488922. Q9NPC2. actives 1.2% (n = 310,000). HEK293 KCNK9, FluxOR thallium flux fluorescence; stronger effect = lower value. B-score at 10 µM;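 active = ratio B-score over 3 SD below the library mean, with starting fluorescence within 5 SD of its mean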;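 also: negative B-score means less thallium flux so channel inhibition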
hERG rescue – shields human hERG channel from block by proarrhythmic agents; actives 0.51% (n = 310,000); CHO-hERG, FluxOR thallium flux, dofetilide IC70 present; activation (rescue from dofetilide block), less the hit threshold, % at 10 µM; AID 1511;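 active = activation above the mean of controls blocked by dofetilide plus 5 SD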;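 also: thallium influx through hERG after potassium depolarization seen as dye fluorescence rise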
Target sequence (Q12809 whole entry, looked up): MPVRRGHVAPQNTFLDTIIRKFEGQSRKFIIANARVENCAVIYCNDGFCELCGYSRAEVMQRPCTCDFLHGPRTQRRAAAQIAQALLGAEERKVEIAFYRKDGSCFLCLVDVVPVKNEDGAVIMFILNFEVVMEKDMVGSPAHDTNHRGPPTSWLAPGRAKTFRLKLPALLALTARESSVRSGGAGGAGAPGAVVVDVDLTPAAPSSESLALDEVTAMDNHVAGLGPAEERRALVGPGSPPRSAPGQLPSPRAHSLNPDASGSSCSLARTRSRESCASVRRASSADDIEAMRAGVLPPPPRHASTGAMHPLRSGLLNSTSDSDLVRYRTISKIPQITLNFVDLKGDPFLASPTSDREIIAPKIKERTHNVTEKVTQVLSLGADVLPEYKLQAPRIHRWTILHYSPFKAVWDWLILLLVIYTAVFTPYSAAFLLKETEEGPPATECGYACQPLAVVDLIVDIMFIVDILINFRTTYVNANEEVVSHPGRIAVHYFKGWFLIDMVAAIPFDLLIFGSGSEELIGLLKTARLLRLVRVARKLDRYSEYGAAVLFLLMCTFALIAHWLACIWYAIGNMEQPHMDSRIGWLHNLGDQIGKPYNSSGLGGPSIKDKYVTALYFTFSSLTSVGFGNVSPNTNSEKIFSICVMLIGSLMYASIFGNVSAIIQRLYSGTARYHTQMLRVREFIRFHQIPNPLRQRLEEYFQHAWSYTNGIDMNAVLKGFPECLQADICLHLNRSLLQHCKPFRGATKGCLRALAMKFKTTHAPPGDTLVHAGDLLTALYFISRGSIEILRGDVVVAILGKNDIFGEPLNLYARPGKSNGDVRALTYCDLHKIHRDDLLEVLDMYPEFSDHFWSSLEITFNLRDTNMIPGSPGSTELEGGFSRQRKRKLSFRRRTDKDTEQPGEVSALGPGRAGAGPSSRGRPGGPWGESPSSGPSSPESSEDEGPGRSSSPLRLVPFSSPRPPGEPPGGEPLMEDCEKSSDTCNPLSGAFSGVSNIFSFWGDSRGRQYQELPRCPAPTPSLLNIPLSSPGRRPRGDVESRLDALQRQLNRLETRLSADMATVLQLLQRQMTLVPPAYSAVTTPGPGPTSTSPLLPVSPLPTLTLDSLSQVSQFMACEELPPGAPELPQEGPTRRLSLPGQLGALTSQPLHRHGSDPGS
KCNQ1 block – human KCNQ1 channel inhibition. CHO-K1 KCNQ1, FluxOR thallium flux fluorescence; stronger effect = higher value. B-score at 10 µM. actives 1.3% (n = 310,000). P51787. AID 2642;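 active = compounds whose thallium flux B-score, printed positive for inhibition, exceeds three library SD while starting fluorescence stays within three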;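 also: channel opened by potassium depolarization with thallium stimulus after 20 min compound exposure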
Kir21 block – inhibitors of mouse Kir2.1 inward-rectifier potassium channel | HEK293-Kir2.1, FluxOR thallium flux fluorescence; stronger effect = lower value | B-score at 10 µM | actives 0.85% (n = 310,000) | AID 1672;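 active = fluorescence ratio B-score at or below minus 3 SD of library scores, with starting-brightness B-score within 2 SD, cut at about -4.2 in these data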;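 also: channel flux triggered by added potassium and thallium sulfate stimulus; B-score of peak minus minimum fluorescence over baseline after thallium stimulus; more negative B-score means stronger Kir2.1 block with less thallium influx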
* marks the source's active call; other numbers are inactive results; i = inactive; . = not tested or not shown.

SMILES	KCNQ1 pot	KCNK3 inh	KCNK9 inh	hERG rescue	KCNQ1 block	Kir21 block
O=C(CS(=O)(=O)c1ccccc1)c1cc2cc(F)ccc2oc1=O	i	i	i	-4	i	-3.9
CN(C)CCNC(=O)c1ccc2c(c1)N(Cc1ccc(F)cc1)CCS2	i	i	i	-7	i	-2.6
O=[N+]([O-])c1ccc(O)c(/C=N/n2c(-c3ccccc3)n[nH]c2=S)c1	i	i	i	-26	7*	-1.9
COC(=O)c1cnn2c(C(F)(F)F)cc(-c3ccccc3)nc12	i	i	i	5.2*	i	-0.07
CC1CN(C(=O)/C=C/c2ccc(SC(F)F)cc2)CC(C)O1 (centres undefined)	i	i	i	-4	i	0.4
O=C(Nc1ccccc1F)C1CCCN1S(=O)(=O)c1ccc(Cl)cc1 (centres undefined)	.	i	.	.	.	.
COc1ccc(C2CC(c3ccccc3)=NN2C(=O)COC(=O)C2CC2)cc1 (centres undefined)	i	i	i	-8	i	1.4
O=[N+]([O-])c1ccc(/C=C/C2=NN(c3ccccc3)C(c3ccco3)C2)o1 (centres undefined)	i	-9.7*	i	-10	i	-0.88
Cc1oc2c(cc(NS(=O)(=O)c3ccc(C(C)C)cc3)c3ccccc32)c1C(=O)O	i	i	i	-10	9*	-1.5
CC(=O)Nc1ccc(S(=O)(=O)NCC(=O)OCC(=O)NC(=O)c2cccn2C)cc1	i	i	i	-7	i	-1.5
CCOc1cc(/C=N/NC(=O)CN2CCCCC2)ccc1OCc1cccc(Cl)c1	i	i	i	-39	i	-4.7*
CC(C)c1nc2n[nH]c(N)c2c2c1CCCC2	i	i	i	2	i	-6.8*
COc1ccc(NC2(c3ccccc3)OC(=O)c3ccccc32)cc1 (centres undefined)	i	i	i	-8	i	0.19
O=C(Nc1ccc(Cl)c(Cl)c1)C1=Cc2ccccc2OC1	i	i	i	-10	7*	-1.4
O=C(CSc1n[nH]c(-c2ccccc2O)n1)NC1CCCCC1	i	i	i	-16	i	0.05
CCc1ccc(C(=O)CN2CCSC2=N)cc1	i	i	i	-2	i	-4.5*
CCn1nc([N+](=O)[O-])c(C(C#N)c2nc3ccccc3n2C)c(Cl)c1=O (centres undefined)	i	i	i	-3	i	-1.9
Cc1cccc(-n2cc(CN3CCN(c4ccccn4)CC3)c(-c3cccc(F)c3)n2)c1	i	i	i	-9	i	-1.3
CCOc1ccccc1N1CCN(Cc2cccc(OC)c2OC)CC1	i	i	i	-16	6*	-0.7
S=C(Nc1ccc(Cl)cc1)NC1CC2CCC(C1)N2Cc1ccccc1 (centres undefined)	i	i	i	-10	i	-4.7*
O=C1OCC2=C1C(c1ccc(F)cc1)Sc1ccccc1N2 (centres undefined)	i	i	i	6.0*	i	-0.89
C/C=C(/C)C(=O)O[C@@H]1c2c(ccc3ccc(=O)oc23)OC(C)(C)[C@@H]1OC(=O)/C(C)=C\C	i	i	-7.4*	-6	i	0.43
O=C1C(Cl)=C(NCCN2CCCCC2)C(=O)c2ccccc21	i	i	i	-21	6*	-2.2
O=C(Nc1ccccc1)C(Cl)C(=O)c1ccccc1 (centres undefined)	i	i	i	-14	i	-8.3*
CC(Oc1cccc2cccnc12)C(=O)N/N=C/c1ccc2c(c1)OCO2 (centres undefined)	i	i	i	-8	i	-1.3
CC(=O)c1cccc(NC(=O)Cc2coc3cc4c(cc23)CCC4)c1	i	i	i	-10	i	1.2
O=S(=O)(c1cc(Cl)ccc1Cl)N1CCCCC1	i	i	i	-16	i	-0.24
O=C(Nc1cc(C(F)(F)F)ccc1Cl)C(NCc1ccccc1)c1ccccc1 (centres undefined)	i	i	-7.1*	-21	11*	-0.39
